# Screening results from PubChem.
# Many of the other results were omitted from the sample, so hits are more common in it than they were.
# PostGolgi yeast: phenotypic screen on post-Golgi transport, primary screen; post-Golgi transport phenotypic cell assay; inhibition, % at 10 µM; 0.9% of 98,000 active; AID 739, 2007;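 further: yeast cells grown in 1536-well plates; yeast grown about 18 h at 30C before absorbance read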
# Yeast life ext: compounds extending yeast replicative lifespan, primary screen, S. cerevisiae, OD615; S. cerevisiae growth with nicotinamide; deaD strain in restrictive glucose medium; inhibition of the nicotinamide effect, % at 10 µM; 0.68% of 130,000 active; AID 775, 2007;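 active means inhibition above a set limit, placed 3 SD over the median of all compounds, cut at about 26% in these data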;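 further: 0% = nicotinamide-treated wells and 100% = cells grown without nicotinamide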
#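 Assay system: engineered S. cerevisiae DeaD replicative-lifespan strain, galactose-grown log-phase cells; medium: restrictive CSMM-D dextrose medium; also added: nicotinamide, 1.5 mM, co-present with compound; schedule: 48 h compound exposure at 30 °C, humidified; detection: absorbance at 615 nm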
# Yeast growth inh: growth inhibitors of yeast BB579 in restrictive medium, primary screen, yeast lifespan-shortening project, S. cerevisiae; inhibition, % at 10 µM; 0.51% of 140,000 active; OD615, 48 h; AID 804, 2007;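 active means inhibition above a set limit, 3 SD over the mean compound inhibition, cut at about 44% in these data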
#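 System: Saccharomyces cerevisiae DeaD strain BB579, replicative lifespan model yeast. Buffer or medium: restrictive glucose-based CSMM-D medium. Doses: one dose, 10 µM compound with 0.25% DMSO. Timing: 4 h preincubation and 48 h exposure at 30 °C. Detection: turbidity as optical density at 615 nm. Benchmarks: amphotericin B 10 µg/mL, positive.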
# PostGolgi ctrl: growth inhibition of yeast control strain, primary screen, counter-screen for post-Golgi transport modulator project | efflux-deficient yeast background strain, growth absorbance A615, 16 h | inhibition, % at 10 µM | 5% of 98,000 active | AID 738, 2007
# Active calls of the source: *; x = not tested or not shown. Unless noted, no stated cut-off is given here; in the data, active means inhibition above about 30%; inactive means the rest.
SMILES,PostGolgi yeast,Yeast life ext,Yeast growth inh,PostGolgi ctrl
O=C(c1ccco1)N1CCN(Cc2ccc(Cl)cc2)CC1,-3.8,7.2,-21.2,35.2*
O=C(CSc1nnc(-c2ccc(O)cc2)n1-c1ccccc1)CC(=O)Nc1ccccc1,x,1.3,-22.8,x
COC(=O)c1ccccc1NC(=O)C1CCCN(S(=O)(=O)c2ccccc2)C1 (configuration not stated),-7.3,-7.0,-14.7,41.2*
CCc1ccc(NC(=O)c2ccc3ncsc3c2)cc1,13.8,-13.2,-63.9,71.1*
COc1ccc(CNC(=O)Cn2nc(C(F)(F)F)c3c2CCC3)cc1,-8.2,-1.9,-29.3,17.7
COc1ccc(Oc2c(-c3ccc(O)cc3O)n[nH]c2C)cc1,-0.2,-4.8,-26.3,0.6
Cc1noc(NS(=O)(=O)c2ccc(NC(=O)CSc3nc4ccccc4[nH]3)cc2)c1C,-2.1,-14.9,-56.2,37.0*
Clc1ccc(-c2nnc(Sc3nc4ccccc4o3)c3ccccc23)cc1,-7.8,-4.9,-34.0,57.0*
Cc1cc(C(=O)CSc2n[nH]c(-c3ccccc3F)n2)c(C)n1Cc1cccs1,1.3,-4.4,-17.8,33.5*
Cc1cc(NC(=O)COc2cccc(Oc3ccccc3)c2)no1,4.8,-2.9,16.3,31.0*
COc1ccc2[nH]cc(CCN=C3SCC(=O)N3C)c2c1,-1.2,-26.7,-17.1,5.2
CCOC(=O)N1CCN(S(=O)(=O)c2ccc3c(c2)SC(C)C(=O)N3)CC1 (configuration not stated),1.0,-6.4,-28.1,-0.8
COc1ccccc1-c1c(C)nn2c(N3CCN(c4ccccc4OC)CC3)cc(C)nc12,2.4,-7.3,16.6,7.0
CC1CCCCN1C(=O)Cn1cc(/C=C2/C(=O)Nc3ccccc32)c2ccccc21 (configuration not stated),60.8*,-4.7,-20.8,76.6*
COC(=O)c1cn[nH]c1NC(=S)Nc1ccc(C)cc1Cl,1.1,-3.0,-25.2,3.5
O=S(=O)(Cc1ccccc1)/C1=C(\N2CCOCC2)CCCCCC1,8.7,-4.1,-16.9,39.8*
Cc1cccc(C)c1N=Cc1c(O)n(-c2nccs2)c(=O)c2ccccc12,x,33.3*,-39.2,x
CCn1c(CNc2ccc(Cl)cc2)nnc1SCC(=O)NCc1ccccc1,15.9,-15.9,-11.5,8.7
CC(C)COc1cccc(C(=O)NC(=S)Nc2cccc(NC(=O)c3ccccc3Cl)c2)c1,x,1.6,-28.2,x
O=C(CC1Sc2ccccc2NC1=O)Nc1cccc(-c2nnc3n2CCCCC3)c1 (configuration not stated),4.8,-14.3,-29.5,8.8
CCc1cc2cc(C(=O)N3CCN(c4ccccc4)CC3)sc2s1,-1.8,-5.5,-45.8,3.8
COc1ccc(CCn2nnnc2C(C(C)C)N2CCN(c3ncccn3)CC2)cc1OC (configuration not stated),-1.2,-10.8,-50.8,35.5*
COC(=O)C1=C(C)NC(=O)C1(Nc1nccs1)C(F)(F)F (configuration not stated),6.2,-2.1,-7.2,-0.5
Cc1cc(N2C(=O)C(O)=C(C(=O)c3ccco3)C2c2cccnc2)no1 (configuration not stated),13.0,-9.6,8.8,-3.6
COC(=O)c1c(F)c(F)c(N2CCOCC2)c(F)c1F,-6.9,-9.1,-29.0,5.6
SMILES,PostGolgi yeast,Yeast life ext,Yeast growth inh,PostGolgi ctrl
CC1=CS(=O)(=O)CC1Sc1nc2ccccc2[nH]1 (configuration not stated),x,3.1,-17.4,x
Cc1c(C(=O)c2no[n+]([O-])c2C(=O)c2cnn(C)c2C)cnn1C,-0.5,-11.4,-8.1,-3.2
N/C(=N\OC(=O)CCC1CCCCC1)c1cccnc1,0.6,-4.4,-19.2,32.6*
COc1ccccc1OCc1ccc(C(=O)n2nc(C)c(Cl)c2C)o1,-5.2,-15.4,-33.1,32.9*
CN=C1S/C(=C\c2cc(C)n(-c3ccccc3F)c2C)C(=O)N1C,-4.2,-13.7,-44.9,20.8
Cc1nonc1OCCNc1ccc([N+](=O)[O-])cc1[N+](=O)[O-],x,-3.6,13.8,x
O=C(c1ccccc1)N1CC(COc2ccccc2)OC(c2cccnc2)O1 (configuration not stated),47.8*,-7.1,-32.2,30.8*
O=C1NCCCC2c3c(cc(Br)c(O)c3Br)OC12N1CCCCC1 (configuration not stated),-3.9,-6.6,-47.0,11.5
Nc1c(C(=O)NCc2ccccc2)c2nc3ccccc3nc2n1CCCN1CCOCC1,x,-4.9,-27.6,x
Cc1nn2c(c1-c1ccc(Cl)cc1)N=C(c1ccco1)CC2c1ccccc1 (configuration not stated),23.4,-19.0,-53.9,34.8*
CC(c1ccccc1)N1C(=O)C2C3CCC(C3)C2C1=O (configuration not stated),x,4.4,-20.4,x
Cc1cc(C)c(S(=O)(=O)NCCn2c(C)cc3ccccc32)c(C)c1,-2.9,-6.3,-25.8,43.9*
COCCNC(=O)C(c1ccc(F)cc1)N(CC1CCCO1)C(=O)CCC(=O)Nc1ccccn1 (configuration not stated),31.4*,-13.4,6.5,1.0
